Assay outcomes from PubChem BioAssay.
UBC13 polyUb: UBC13 polyubiquitin chain formation inhibitors, primary screen, biochemical, TR-FRET, uHTS; inhibition, % at 20 µM; 330,000 tested, 0.47% active; AID 485273, 2010; in the data active = inhibition above about 45%, passing the limit was not always enough
Apaf1 inhib: inhibitors of human Apaf-1 apoptosome, primary screen, biochemical, DEVD-Rh110 fluorescence, uHTS; Apoptotic protease-activating factor 1 (Homo sapiens), O14727; reconstituted apoptosome caspase-3 activity; inhibition, % at 20 µM; 330,000 tested, 0.71% active; active = inhibition of at least 40% at 20 µM;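 note: plate controls were DMSO wells for no effect and DEVD-CHO caspase inhibitor wells for full effect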
Target sequence (O14727 whole entry, looked up): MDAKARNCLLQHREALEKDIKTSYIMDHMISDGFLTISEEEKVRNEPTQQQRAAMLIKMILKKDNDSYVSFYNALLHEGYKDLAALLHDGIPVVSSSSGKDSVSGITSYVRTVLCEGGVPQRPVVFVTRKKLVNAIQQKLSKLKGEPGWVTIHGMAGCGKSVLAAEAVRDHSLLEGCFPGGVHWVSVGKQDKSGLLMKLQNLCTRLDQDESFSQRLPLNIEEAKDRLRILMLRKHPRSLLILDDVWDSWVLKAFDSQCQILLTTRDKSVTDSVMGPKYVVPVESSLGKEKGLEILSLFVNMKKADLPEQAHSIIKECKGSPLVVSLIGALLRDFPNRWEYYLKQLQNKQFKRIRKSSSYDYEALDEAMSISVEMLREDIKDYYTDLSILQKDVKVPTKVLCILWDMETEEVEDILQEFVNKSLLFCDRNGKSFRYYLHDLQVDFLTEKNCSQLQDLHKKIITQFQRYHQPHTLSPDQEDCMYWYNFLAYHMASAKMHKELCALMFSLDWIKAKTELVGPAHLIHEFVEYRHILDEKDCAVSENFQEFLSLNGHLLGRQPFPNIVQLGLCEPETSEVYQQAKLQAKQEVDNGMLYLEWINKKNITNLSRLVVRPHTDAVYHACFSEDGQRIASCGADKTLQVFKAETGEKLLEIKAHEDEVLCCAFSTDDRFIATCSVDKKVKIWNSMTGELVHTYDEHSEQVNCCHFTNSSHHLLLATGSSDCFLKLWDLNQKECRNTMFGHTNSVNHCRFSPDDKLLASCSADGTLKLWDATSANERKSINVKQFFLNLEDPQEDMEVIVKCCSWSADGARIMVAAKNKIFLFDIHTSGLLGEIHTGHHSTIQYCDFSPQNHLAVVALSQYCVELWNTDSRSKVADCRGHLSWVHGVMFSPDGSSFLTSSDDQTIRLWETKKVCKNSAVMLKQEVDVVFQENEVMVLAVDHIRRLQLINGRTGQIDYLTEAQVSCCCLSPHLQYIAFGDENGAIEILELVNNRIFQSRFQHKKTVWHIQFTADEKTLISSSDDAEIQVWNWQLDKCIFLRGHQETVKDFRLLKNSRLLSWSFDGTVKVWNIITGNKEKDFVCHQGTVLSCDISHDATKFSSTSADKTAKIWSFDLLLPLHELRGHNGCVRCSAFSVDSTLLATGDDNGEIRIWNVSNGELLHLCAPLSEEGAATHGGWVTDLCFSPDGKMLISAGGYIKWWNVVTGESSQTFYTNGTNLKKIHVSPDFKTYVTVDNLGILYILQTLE
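Material: biochemical Apaf-1 apoptosome reconstitution. Medium: Hepes buffer, pH 7.5. Also added: cytochrome c activation, bis-DEVD rhodamine 110 substrate. Timing: 30 min compound preincubation, 50 min activation, room temperature. Measured by: rhodamine 110 fluorescence at Ex 480/Em 540 nm.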
EBNA-1 inh: EBNA-1 DNA-binding inhibitors, primary screen, biochemical, fluorescence polarization. inhibition, % at 14.8 µM. 300,000 tested, 0.34% active; in the data active = inhibition above about 28%
PfM18AAP inh: PfM18AAP inhibitors, malaria aminopeptidase, primary screen, biochemical, QFRET, recombinant enzyme; M18 aspartyl aminopeptidase (Plasmodium falciparum 3D7); 290,000 tested, 1.2% active; H-Glu-NHMec fluorogenic cleavage; inhibition, % at 7.35 µM; AID 1822, 2009;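 active = inhibition above the campaign mean inhibition over all tested compounds plus 3 SD, cut at about 28% in these data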;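 note: 0% = plate median of test compound wells and 100% = 2 mM ZnCl2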
PfGluPho inh: PfG6PD enzyme inhibitors, primary screen, biochemical, fluorescence intensity, uHTS | glucose-6-phosphate dehydrogenase-6-phosphogluconolactonase (Plasmodium falciparum 3D7) | PfGluPho enzyme, NADPH resazurin-diaphorase fluorescence | inhibition, % at 20 µM | 350,000 tested, 0.78% active;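 active = inhibition reaching at least a set limit at 20 µM in the primary screen, cut at about 59% in these data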;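 note: 0% = DMSO wells with substrate and 100% = DMSO wells lacking glucose-6-phosphate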
ZTA counter: ZTA (EBV) inhibition in EBNA-1 counter-screen | P03206 | ZTA-DNA binding, fluorescence polarization | inhibition, % at 11 µM | 320,000 tested, 0.15% active | AID 2234; in the data active = inhibition above about 33%
Active calls of the source: *. Most compounds without a hit are left out; they make up all but 2.9% or so of the library.

Results for CCN(CC)CCn1c(O)c(N=O)c2ccccc21 ?
UBC13 polyUb: -7; Apaf1 inhib: -6; EBNA-1 inh: 5; PfM18AAP inh: 2; PfGluPho inh: -2; ZTA counter: 11

How did c1ccc(Nc2nc(CSc3ncn[nH]3)cs2)cc1 do in these assays?
UBC13 polyUb: 2; Apaf1 inhib: -3; EBNA-1 inh: 4; PfM18AAP inh: 60*; PfGluPho inh: 23; ZTA counter: 8

What do the screens show for `O=C(CN1CCOCC1)Nc1nc(-c2ccccc2Cl)cs1`?
UBC13 polyUb: 2; Apaf1 inhib: 5; EBNA-1 inh: -1; PfM18AAP inh: 0; PfGluPho inh: 2; ZTA counter: -4

How did COc1ccc(C2CC(c3ccccc3)=NN2C(=O)COC(=O)c2nc3nc(C)cc(C)n3n2)cc1 (stereo unspecified) do in these assays?
UBC13 polyUb: 4; Apaf1 inhib: 34; EBNA-1 inh: 4; PfM18AAP inh: -3; PfGluPho inh: -8; ZTA counter: 12

How did Cc1ccc(CNC(=O)Nc2ccc(F)cc2)n1C do in these assays?
PfM18AAP inh: 31*; PfGluPho inh: 11

How did O=C1CCCN1CC(O)CS(=O)(=O)Cc1ccc(Cl)cc1 (stereo unspecified) do in these assays?
UBC13 polyUb: -6; Apaf1 inhib: -4; EBNA-1 inh: -13; PfGluPho inh: -1; ZTA counter: -3

What do the screens show for `O=C1C=CC(=O)C(CNc2ccc(C(=O)OCc3ccccc3)cc2)=C1`?
PfGluPho inh: 75*

What do the screens show for `CC(=O)Nc1ccc(S(=O)(=O)N2CCC(NC(=O)C(Cc3ccc(C)cc3)NC(C)=O)CC2)cc1` (stereo unspecified)?
UBC13 polyUb: -7; Apaf1 inhib: 4; PfM18AAP inh: -3; PfGluPho inh: 1

What do the screens show for `Cc1cc(C(F)(F)F)cc(NNC(=O)NC(=O)c2ccccc2Cl)n1`?
UBC13 polyUb: 5; Apaf1 inhib: 4; EBNA-1 inh: -5; PfM18AAP inh: 31*; PfGluPho inh: 1; ZTA counter: 5

Results for COc1cc(C(C[N+](=O)[O-])c2c(C)[nH]c3ccccc23)ccc1O (stereo unspecified) ?
UBC13 polyUb: -3; Apaf1 inhib: 2; EBNA-1 inh: -7; PfM18AAP inh: 29*; PfGluPho inh: 3; ZTA counter: 1

What do the screens show for `Cc1nc2cc(C(=O)O)ccc2s1`?
UBC13 polyUb: 1; Apaf1 inhib: -13; EBNA-1 inh: 0; PfM18AAP inh: 30*; PfGluPho inh: -2; ZTA counter: 2

Results for CCCn1c(-c2cccs2)nc2nc3ccccc3nc21 ?
UBC13 polyUb: 28; Apaf1 inhib: 1; EBNA-1 inh: 5; PfM18AAP inh: -3; PfGluPho inh: 18; ZTA counter: 12

How did C#CCOCCOCCOCCNc1nc(N2CCN(C(=O)[C@H]([C@@H](C)CC)n3cc([C@@H](N)Cc4ccc(O)cc4)nn3)CC2)nc(N2CCN(C(=O)[C@H](CCCCN)n3cc([C@@H](N)CC(C)C)nn3)CC2)n1 do in these assays?
UBC13 polyUb: 97*; Apaf1 inhib: 3; EBNA-1 inh: 10; PfM18AAP inh: 1; ZTA counter: -13

How did S=C(NCCc1ccc(Cl)cc1)NC1CC1 do in these assays?
UBC13 polyUb: 4; Apaf1 inhib: 1; EBNA-1 inh: 2; PfM18AAP inh: 2; PfGluPho inh: 13; ZTA counter: 9

What do the screens show for `Cc1ccc(C(=O)N2CCCCC2)cc1NC1=C(Cl)C(=O)N(Cc2ccccc2)C1=O`?
UBC13 polyUb: 1; Apaf1 inhib: 22; PfGluPho inh: -14; ZTA counter: 19

What do the screens show for `COc1ccc(-c2cn3c(C)c(C(=O)Nc4cccc(C)n4)sc3n2)cc1`?
UBC13 polyUb: 6; Apaf1 inhib: 2; EBNA-1 inh: -3; PfM18AAP inh: 9; PfGluPho inh: 62*; ZTA counter: 5

What do the screens show for `O=C1/C(=C\c2ccco2)SC(=S)N1c1ccc(O)cc1`?
UBC13 polyUb: 1; Apaf1 inhib: 12; EBNA-1 inh: 9; PfM18AAP inh: 31*; PfGluPho inh: -3; ZTA counter: -10
